Test results from ChEMBL document CHEMBL1142960, “Synthesis and structure-activity relationships for 2,4-dinitrobenzamide-5-mustards as prodrugs for the Escherichia coli nfsB nitroreductase in gene therapy” (J Med Chem, 2007).
≈ marks a conversion by molar mass, not a printed value.

Tests used:
[1] = system: EMT6; assay: Selectivity ratio of IC50 for EMT6 NTR-ve cells to IC50 forEMT6 NTRpuro cells; type: functional, Mus musculus
[2] = system: EMT6; assay: Antiproliferative activity against mouse wild type EMT6 NTR-ve cells after 18 hrs; type: functional, cell-based; conditions: EMT6, 18 h
[3] = Stability in alpha MEM at 37 degC after 24 hrs; type: physicochemical; conditions: read-out: Stability
Procedure, shortened: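 Percent parent compound remaining, by HPLC, after holding in α-MEM with 5% fetal calf serum at 37 °C for 24 h.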

[4] = Antiproliferative activity against human wild type Skov3 NTR-ve cells after 18 hrs; type: functional, cell-based
[5] = system: WiDr; assay: Antiproliferative activity against human WiDr NTRneo cells after 18 hrs; type: functional, cell-based
[6] = system: WiDr; assay: Selectivity ratio of IC50 for WiDr NTR-ve cells to IC50 for WiDr NTRneo cells; type: functional, Homo sapiens
[7] = system: WiDr; assay: Antiproliferative activity against human wild type WiDr NTR-ve cells after 18 hrs; type: functional, cell-based
[8] = Selectivity ratio of IC50 for Skov3 NTR-ve cells to IC50 for Skov3 NTRneo cells; type: functional, Homo sapiens
[9] = Antiproliferative activity against human Skov3 NTRneo cells after 18 hrs; type: functional, cell-based; conditions: SK-OV-3, 18 h
[10] = system: EMT6; assay: Antiproliferative activity against mouse EMT6 NTRpuro cells after 18 hrs; type: functional, cell-based; conditions: EMT6, 18 h
[11] = Solubility in alpha MEM; type: physicochemical
Procedure, shortened: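 Solubility (mM) in α-MEM with 5% fetal calf serum at ambient temperature, measured by HPLC.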

[12] = system: V79; assay: Antiproliferative activity against chinese hamster V79 NTRpuro cells after 18 hrs; type: functional, cell-based; conditions: Cricetulus griseus, V79, 18 h
[13] = system: V79; assay: Selectivity ratio of IC50 for V79 NTR-ve cells to IC50 for V79 NTRpuro cells; type: functional, Cricetulus griseus
[14] = system: V79; assay: Antiproliferative activity against chinese hamster wild-type V79 NTR-ve cells after 18 hrs; type: functional, cell-based; conditions: Cricetulus griseus, V79, 18 h

Structure (SMILES) | Ratio IC50 [1] | IC50 [2] [µM] | remaining at 24 h [3] [%] | IC50 [4] [µM] | IC50 [5] [µM] | Ratio IC50 [6] | IC50 [7] [µM] | Ratio IC50 [8] | IC50 [9] [µM] | IC50 [10] [µM] | solubility [11] [µM] | IC50 [12] [µM] | Ratio IC50 [13] | IC50 [14] [µM]
CS(=O)(=O)OCCN(CCCl)c1cc(C(=O)NCC(O)CO)c([N+](=O)[O-])cc1[N+](=O)[O-] (centres undefined) | 344 | 1210 | 74 | 1380 | 6 | 328 | 1230 | 286 | 5 | 3.81 | 2100 (≈ 1020 µg/mL) |  |  | 
O=C(NCCCCN1CCOCC1)c1cc(N(CCCl)CCCl)c([N+](=O)[O-])cc1[N+](=O)[O-] | 28 | 192 | 91 | 447 | 23 | 3 | 68 | 61 | 9.3 | 7.4 | 2000 (≈ 985 µg/mL) | 25 | 5.9 | 142
CS(=O)(=O)c1cc([N+](=O)[O-])c(N(CCCl)CCCl)cc1C(N)=O |  | > 50 | 74 | > 50 | > 50 |  | > 50 |  | > 50 | > 50 | 60 (≈ 23.1 µg/mL) | > 50 |  | > 50
COC(=O)CCNC(=O)c1cc(N(CCBr)CCBr)c([N+](=O)[O-])cc1[N+](=O)[O-] | 149 | 76 | 70 | 110 | 2.1 | 47 | 80 | 49 | 2.3 | 0.59 | 280 (≈ 147 µg/mL) | 1.1 | 45 | 52
O=C(NO)c1cc(N(CCBr)CCBr)c([N+](=O)[O-])cc1[N+](=O)[O-] | 500 | 33 | 69 | 59 | 0.39 | 92 | 45 | 180 | 0.31 | 0.07 | 1200 (≈ 547 µg/mL) | 0.2 | 180 | 34
NCCNC(=O)c1cc(N(CCCl)CCCl)c([N+](=O)[O-])cc1[N+](=O)[O-] | 413 | 124 | 99 | 417 | 5.9 | 38 | 180 | 69 | 6.8 | 0.37 | 9200 (≈ 3630 µg/mL) | 52 | 11 | 462
O=C(O)CCNC(=O)c1cc(N(CCBr)CCBr)c([N+](=O)[O-])cc1[N+](=O)[O-] | 17 | 40 |  | 67 | 7.6 | 4.8 | 40 | 12 | 7.6 | 2.4 | 8400 (≈ 4300 µg/mL) | 13 | 45 | 54
O=C(NC(CO)(CO)CO)c1cc(N(CCCl)CCCl)c([N+](=O)[O-])cc1[N+](=O)[O-] | 1530 | 693 | 97 | 970 | 9.8 | 61 | 700 | 205 | 4.2 | 0.45 | 1800 (≈ 819 µg/mL) | 13 | 91 | 1050
CS(=O)(=O)NC(=O)c1cc(N(CCCl)CCCl)c([N+](=O)[O-])cc1[N+](=O)[O-] | 2 | 450 | 100 | 1040 | 223 | 5.4 | 1310 | 6.7 | 160 | 278 | 17000 (≈ 7300 µg/mL) | 237 | 1.5 | 328
CC(O)CNC(=O)c1cc(N(CCCl)CCCl)c([N+](=O)[O-])cc1[N+](=O)[O-] (centres undefined) | 233 | 593 | 107 | 705 | 19 | 30 | 586 | 75 | 9.5 | 2.6 | 1200 (≈ 491 µg/mL) | 21 | 21 | 438
O=C(O)CCNC(=O)c1cc(N(CCCl)CCCl)c([N+](=O)[O-])cc1[N+](=O)[O-] | 13 | 4630 |  | 5720 | 1810 | 3.5 | 6390 | 11 | 643 | 424 |  | 470 | 9.5 | 4890
O=C(NOCCO)c1cc(N(CCCl)CCCl)c([N+](=O)[O-])cc1[N+](=O)[O-] | 85 | 560 | 100 | > 1190 | 25 | 39 | 895 | >90 | 11 | 6.6 | 2100 (≈ 864 µg/mL) | 13 | 76 | 750
O=C(NCCCN1CCOCC1)c1cc(N(CCCl)CCCl)c([N+](=O)[O-])cc1[N+](=O)[O-] | 8 | 199 | 96 | 692 | 90 | 1.9 | 163 | 14 | 55 | 24 | 22000 (≈ 10500 µg/mL) | 105 | 3.4 | 348
O=C(NCCCN1CCOCC1)c1cc(N(CCBr)CCBr)c([N+](=O)[O-])cc1[N+](=O)[O-] | 3.6 | 56 | 74 | 272 | 57 | 2.4 | 134 | 7.3 | 34 | 16 | 860 (≈ 488 µg/mL) | 16 | 9.2 | 148
CN(C)CCNC(=O)c1cc(N(CCCl)CCCl)c([N+](=O)[O-])cc1[N+](=O)[O-] | 1.8 | 62 | 103 | 246 | 66 | 0.9 | 62 | 6 | 44 | 35 |  | 81 | 1.1 | 89
